The structures appear in SMILES notation. Converted amounts (≈) assume the structure as drawn.

Holding throughout (assay type): functional
The test system of one test is Candida albicans. The experiment in a line: Antifungal activity against Candida albicans ATCC 10231. A digest of the protocol:
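Bioautographic assay against Candida albicans CIP 4872 (also listed as ATCC 10231 and NIH 3147), with the minimal inhibitory concentration (MIC) estimated.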

Another test has as its system Cryptococcus neoformans. The test is described as follows: Antifungal activity against Cryptococcus neoformans H99. The gist of the method: (§1)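 Bioautographic assay, with the minimal inhibitory concentration (MIC) estimated from it.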
The subject of a further test is Saccharomyces cerevisiae. The experiment in a line: Antifungal activity against Saccharomyces cerevisiae ATCC 26.01. The gist of the method: as §1
Test [1] relates to Trichophyton mentagrophytes. The experiment in a line: Antifungal activity against Trichophyton mentagrophytes var. interdigitale CPCM 06.99. The gist of the method: as §1
Another test has as its system Aspergillus fumigatus. The experiment in a line: Antifungal activity against Aspergillus fumigatus 04-486. A digest of the protocol:
as §1

Broadly, the MIC is the lowest concentration found to suppress growth. Take `O=c1ccc2c3c(cc[n+]2[O-])c2ccccc2n13`: the MIC was more than 200 µM in the test with Candida albicans (read-out: MIC); more than 200 µM in the test on Cryptococcus neoformans (var grubii H99, read-out: MIC); 53 µM (≈ 12.5 µg/mL) in the test on Saccharomyces cerevisiae (read-out: MIC); more than 200 µM in test [1]; more than 200 µM against Aspergillus fumigatus.
With `O=c1ccc2c3c(cc[n+]2CCBr)c2ccccc2n13`, the MIC with Candida albicans (read-out: MIC) was more than 200 µM; with Cryptococcus neoformans (var grubii H99, read-out: MIC), more than 200 µM; in the test on Saccharomyces cerevisiae (read-out: MIC) it was 7.7 µM; in test [1], more than 200 µM; in the test on Aspergillus fumigatus it was more than 200 µM.
In the case of `CCCC[n+]1ccc2c3ccccc3n3c(=O)ccc1c23`, the minimal inhibitory concentration (MIC) in the test with Candida albicans (read-out: MIC) is 124 µM; in the test with Cryptococcus neoformans (var grubii H99, read-out: MIC), more than 200 µM; in the test on Saccharomyces cerevisiae (read-out: MIC), 124 µM; in test [1], more than 200 µM; against Aspergillus fumigatus it was more than 200 µM.
Consider `Nc1cc(=O)n2c3ccccc3c3ccnc1c32`, for which the minimum inhibitory concentration (MIC) with Candida albicans (read-out: MIC) is 53.2 µM (≈ 12.5 µg/mL); with Cryptococcus neoformans (var grubii H99, read-out: MIC), 106 µM (≈ 24.9 µg/mL); with Saccharomyces cerevisiae (read-out: MIC), 53.2 µM (≈ 12.5 µg/mL); in test [1], 106 µM (≈ 24.9 µg/mL); with Aspergillus fumigatus, more than 200 µM.
As for `COc1ccc2c(c1)c1ccnc3ccc(=O)n2c31`, the minimal inhibitory concentration (MIC) in the test on Candida albicans (read-out: MIC) is 100 µM (≈ 25 µg/mL); in the test with Cryptococcus neoformans (var grubii H99, read-out: MIC), 200 µM (≈ 50.1 µg/mL); with Saccharomyces cerevisiae (read-out: MIC), 50 µM (≈ 12.5 µg/mL); in test [1], more than 200 µM; in the test with Aspergillus fumigatus it was more than 200 µM.
Take `O=c1ccc2nccc3c4ccccc4n1c23` [CANTHIN-6-ONE]: the minimal inhibitory concentration (MIC) in the test with Candida albicans (read-out: MIC) stood at 56.8 µM (≈ 12.5 µg/mL); in the test on Cryptococcus neoformans (var grubii H99, read-out: MIC), 14.2 µM (≈ 3.13 µg/mL); with Saccharomyces cerevisiae (read-out: MIC), 14.2 µM (≈ 3.13 µg/mL); in test [1] it was 7.1 µM (≈ 1.56 µg/mL); with Aspergillus fumigatus, 14.2 µM (≈ 3.13 µg/mL).
In the case of `Cc1cc2c3ccccc3n3c(=O)ccc(n1)c23`, the minimal inhibitory concentration (MIC) against Candida albicans, against Cryptococcus neoformans (var grubii H99) and in the test on Saccharomyces cerevisiae was more than 200 µM each time.
For the compound `COc1c2c(c3ccc(=O)oc3c1/C=C/C(C)(C)O)OC(C)(C)C=C2` [AVICENNOL], the MIC in the test on Candida albicans (read-out: MIC) was 146 µM (≈ 50 µg/mL); in the test on Cryptococcus neoformans (var grubii H99, read-out: MIC) it was more than 200 µM; with Saccharomyces cerevisiae (read-out: MIC) it was more than 200 µM; against Aspergillus fumigatus it was more than 200 µM.
`COc1cc2nccc3c4ccccc4n(c1=O)c23` [5-METHOXYCANTHINONE]: the MIC with Candida albicans (read-out: MIC) was more than 200 µM; with Cryptococcus neoformans (var grubii H99, read-out: MIC), 50 µM (≈ 12.5 µg/mL); with Saccharomyces cerevisiae (read-out: MIC), 50 µM (≈ 12.5 µg/mL); in test [1], 6.3 µM (≈ 1.58 µg/mL); in the test on Aspergillus fumigatus, 50 µM (≈ 12.5 µg/mL).
Consider `O=c1ccc2nccc3c4ccc(F)cc4n1c23`, for which the MIC against Candida albicans, with Cryptococcus neoformans (var grubii H99) and in the test on Saccharomyces cerevisiae was 13.1 µM (≈ 3.12 µg/mL) each time.
`COc1c2c(c3ccc(=O)oc3c1/C=C\C(C)(C)O)OC(C)(C)C=C2`: the MIC in the test on Candida albicans (read-out: MIC) is 146 µM (≈ 50 µg/mL); in the test on Cryptococcus neoformans (var grubii H99, read-out: MIC), more than 200 µM; in the test on Saccharomyces cerevisiae (read-out: MIC), more than 200 µM; against Aspergillus fumigatus it was more than 200 µM.
In the case of `CC(=O)N1CCN(c2ccc(OCC3COC(Cn4ccnc4)(c4ccc(Cl)cc4Cl)O3)cc2)CC1` (centres undefined) [KETOCONAZOLE], the MIC in the test on Candida albicans (read-out: MIC) is 2.9 µM (≈ 1.54 µg/mL); with Cryptococcus neoformans (var grubii H99, read-out: MIC), 5.9 µM (≈ 3.14 µg/mL); with Saccharomyces cerevisiae (read-out: MIC) it was 5.9 µM (≈ 3.14 µg/mL); in test [1], 23.5 µM (≈ 12.5 µg/mL); with Aspergillus fumigatus, 94.2 µM (≈ 50.1 µg/mL).
